The results in this text go back to ChEMBL document CHEMBL5653605, “Reduced VEGF production, angiogenesis, and vascular regrowth contribute to the antitumor properties of dual mTORC1/mTORC2 inhibitors” (Cancer Res, 2011).

The source made the active and inactive calls. Bounds are passed on as bounds.

Test [1] deals with DNA-dependent protein kinase catalytic subunit (Homo sapiens, UniProt P78527). Nature of the test: Inhibition of DNA-PK activity (unknown origin) presence of ATP.
Test [2] has as its target Ephrin type-A receptor 2 (Homo sapiens, UniProt P29317). Nature of the test: Inhibition of EphA2 phosphorylation (unknown origin) by cell based assay.
The test system of test [3] is Pancreatic islet cell carcinoma. In words: Antivascular activity in pancreatic islet cell carcinoma in RIP-Tag2 mouse assessed as reduction in intratumoral hemorrhage by measuring reduction in TER-119 immunoreactivity at 75 mg/kg, po bid pretreated with OSI-930 for 7 days at 200 mg/kg, po followed by compound administration and measured after 4 days by confocal microscopic analysis relative to control. Format: functional. More on the design: scale not given: the % may be the effect or the level left. To be noted: time 4 day. An outline of the steps:
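Regrowth design in 10-week-old RIP-Tag2 mice: OSI-930 200 mg/kg gavage QD for 7 days, then 4 days of vehicle, 75 mg/kg gavage BID, or 20 mg/kg ip QD; controls received vehicle for 11 days. Perfusion-fixed sections stained for CD31 for vessel density or for the erythrocyte marker TER-119, quantified by confocal microscopy. 3–8 mice/group; ANOVA, Fisher PLSD.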

The target in test [4] is Phosphatidylinositol 4,5-bisphosphate 3-kinase catalytic subunit beta isoform (Homo sapiens, UniProt P42338). Nature of the test: Inhibition of PI3Kbeta (unknown origin) in presence of ATP by HTRF assay. An outline of the steps: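 PI3K activity by HTRF assay at […] ATP.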
Sequence of Phosphatidylinositol 4,5-bisphosphate 3-kinase catalytic subunit beta isoform (P42338 whole entry, canonical isoform): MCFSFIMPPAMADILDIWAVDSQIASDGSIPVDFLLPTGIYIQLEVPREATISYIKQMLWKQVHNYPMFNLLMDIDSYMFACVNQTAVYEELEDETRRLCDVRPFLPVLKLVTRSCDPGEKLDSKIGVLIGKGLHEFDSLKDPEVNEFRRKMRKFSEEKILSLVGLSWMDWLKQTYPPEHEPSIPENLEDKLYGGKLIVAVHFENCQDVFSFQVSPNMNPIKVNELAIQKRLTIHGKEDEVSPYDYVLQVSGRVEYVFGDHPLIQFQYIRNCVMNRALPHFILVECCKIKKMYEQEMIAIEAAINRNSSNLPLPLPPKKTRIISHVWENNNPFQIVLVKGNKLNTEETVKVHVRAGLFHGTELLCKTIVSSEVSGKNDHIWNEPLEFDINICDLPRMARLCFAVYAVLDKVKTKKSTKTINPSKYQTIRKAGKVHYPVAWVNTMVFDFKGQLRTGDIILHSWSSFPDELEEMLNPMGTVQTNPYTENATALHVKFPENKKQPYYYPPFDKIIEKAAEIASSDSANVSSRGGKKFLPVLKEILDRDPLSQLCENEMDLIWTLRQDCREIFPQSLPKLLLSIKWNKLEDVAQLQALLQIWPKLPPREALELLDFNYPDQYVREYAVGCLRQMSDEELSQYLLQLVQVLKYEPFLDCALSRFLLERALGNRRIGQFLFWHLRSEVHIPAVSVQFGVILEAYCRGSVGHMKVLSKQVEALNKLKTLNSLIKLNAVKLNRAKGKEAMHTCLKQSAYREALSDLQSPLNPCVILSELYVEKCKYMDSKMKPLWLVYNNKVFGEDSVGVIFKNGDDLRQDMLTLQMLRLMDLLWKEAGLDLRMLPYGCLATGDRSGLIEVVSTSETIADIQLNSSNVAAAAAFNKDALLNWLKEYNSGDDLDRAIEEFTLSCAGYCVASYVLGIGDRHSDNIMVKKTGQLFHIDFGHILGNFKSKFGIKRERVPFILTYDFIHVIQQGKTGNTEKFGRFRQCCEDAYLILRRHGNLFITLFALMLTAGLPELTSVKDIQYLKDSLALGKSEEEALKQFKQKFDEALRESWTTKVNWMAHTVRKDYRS
Test [5] deals with Dual specificity mitogen-activated protein kinase kinase 2 (Homo sapiens) (UniProt P36507). Nature of the test: Inhibition of MEK2 (unknown origin).
Test [6] concerns the target Proline-rich AKT1 substrate 1 (Homo sapiens) (UniProt Q96B36). Nature of the test: Inhibition of PRAS40 phosphorylation at Ser 246 residue in serum deprived/insulin stimulated human OVCAR-3 cells harboring PTEN and wild type PI3K preincubated for 2 hrs followed by insulin stimulation and measured immediately by Western blot analysis. Format: cell-based. The note with it: dose 0.001-10 µM.

Test [7] deals with Serine/threonine-protein kinase mTOR (Homo sapiens, UniProt P42345). In words: Inhibition of mTOR (unknown origin).
In test [8] the test system is Pancreatic islet cell carcinoma. In words: Antitumor activity against pancreatic islet cell carcinoma in RIP-Tag2 mouse assessed as reduction in VEGF-B expression at 75 mg/kg, po bid administered via gavage and measured after 1 to 7 days by immunoprecipitation based densitometric analysis. Format: functional, organism-based. The note with it: time 1-7 day. An outline of the steps:
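VEGF in tumor lysates from treated RIP-Tag2 mice (9–10 weeks old at start; 75 mg/kg gavage BID or 20 mg/kg ip QD) measured with mouse angiogenesis antibody arrays, read as pixel density. 3–8 mice/group, SEM; ANOVA with Fisher PLSD.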

Test [9] concerns the target mTORC2 (Homo sapiens, UniProt P42345). Nature of the test: Competitive inhibition of mTORC2 immunoprecipitated from human HeLa cells using His-tagged 4E-BP1 as substrate incubated for 30 mins in presence of ATP by chemiluminescence based ELISA. In outline: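 Native mTORC1 or mTORC2 complex immunoprecipitated from HeLa lysates; kinase reaction run at 1 mM ATP.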
The target of test [10] is Proto-oncogene tyrosine-protein kinase receptor Ret (Homo sapiens) (UniProt P07949). In words: Inhibition of RET (unknown origin) at 3 uM by Ambit Kinomescan assay relative to control.
The nature of test [11]: Inhibition of MAPK (unknown origin) signaling axis assessed as reduction in phosphorylated ERK1/2 level by cell based assay. To be noted: Homo sapiens.
The test system of test [12] is Pancreatic islet cell carcinoma. In words: Antivascular activity against pancreatic islet cell carcinoma in RIP-Tag2 mouse assessed as appearance of empty basement membrane sleeves at 75 mg/kg, po bid administered via gavage and measured after 7 days by immunohistochemical staining based fluorescence microscopic analysis. Format: functional, organism-based. The note with it: time 7.0 day. In outline:
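For 7 days, RIP-Tag2 mice, 9–10 weeks old, received 75 mg/kg gavage BID, 200 mg/kg gavage QD, or 20 mg/kg ip QD. Perfusion-fixed tumors cut at 60–80 µm and stained for CD31 and type IV collagen basement membrane. Vessel area density from fluorescence images with threshold 30–50; sprouts and empty basement membrane sleeves examined by confocal microscopy. 3–8 mice/group; ANOVA, Fisher PLSD.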

For test [13] the test system is unchanged. Nature of the test: Antitumor activity against pancreatic islet cell carcinoma in RIP-Tag2 mouse assessed as reduction in VEGF production by measuring reduction in tumor cell associated fluorescence intensity at 75 mg/kg, po bid administered via gavage and measured after 7 days by immunohistochemical staining based confocal microscopic analysis relative to control. More on the design: scale not given: the % may be the effect or the level left. The note with it: time 7 day. Format: functional. An outline of the steps: (§1)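 Treatment began in RIP-Tag2 mice at 9–10 weeks: 75 mg/kg gavage BID for 1, 4 or 7 days, or 20 mg/kg ip QD for 7 days; vehicle Labrifil or water. Tissue fixed by vascular perfusion and 60–80 µm sections stained for VEGF with CD31. VEGF fluorescence intensity measured over whole tumor, tumor cells, or tumor vessels. 3–8 mice/group; ANOVA, Fisher PLSD.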

For test [14] the test system is unchanged. In words: Antitumor activity against pancreatic islet cell carcinoma in RIP-Tag2 mouse assessed as induction of apoptosis by measuring caspase-3 activation at 75 mg/kg, po bid administered via gavage and measured after 7 days by immunohistochemistry analysis. Format: functional, organism-based. The note with it: time 7.0 day. In outline: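 RIP-Tag2 mice aged 9–10 weeks dosed by gavage BID for 7 days; vehicle Labrifil or water. Mice fixed by vascular perfusion, tumors cut into 60–80 µm sections. Proliferating cells stained for phospho-histone H3 and apoptotic cells for activated caspase-3. Sections imaged by fluorescence/confocal microscopy. Body weight checked daily, fluids given if loss exceeded 10%. 3–8 mice per group, SEM, ANOVA with Fisher PLSD.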

The test system is the same in test [15]. Nature of the test: Antitumor activity against pancreatic islet cell carcinoma in RIP-Tag2 mouse assessed as reduction in VEGF production by measuring reduction in fluorescence in entire tumor at 75 mg/kg, po bid administered via gavage and measured after 1 day by immunohistochemical staining based confocal microscopic analysis relative to control. Format: functional. More on the design: scale not given: the % may be the effect or the level left. In outline:
as §1

Test [16] addresses Phosphatidylinositol 4,5-bisphosphate 3-kinase catalytic subunit delta isoform (Homo sapiens) (UniProt O00329). In words: Inhibition of PI3Kdelta (unknown origin) at 3 uM by Ambit Kinomescan assay relative to control.
Test [17] concerns the target Vascular endothelial growth factor receptor 2 (Homo sapiens, UniProt P35968). In words: Inhibition of VEGFR2 phosphorylation (unknown origin) by cell based assay.
The subject of test [18] is Pancreatic islet cell carcinoma. In words: Antivascular activity in pancreatic islet cell carcinoma in RIP-Tag2 mouse assessed as suppression of tumor regrowth by measuring reduction in vessel density at 75 mg/kg, po bid administered via gavage pretreated with OSI-930 for 7 days at 200 mg/kg, po followed by compound administration and measured after 1 day. Format: functional, organism-based.

Test [19] concerns the target Mitogen-activated protein kinase 10 (Homo sapiens) (UniProt P53779). In words: Inhibition of JNK3 (unknown origin).
Test [20] has as its system OVCAR-3. Nature of the test: Inhibition of S6K at […] residues in serum deprived/insulin stimulated human OVCAR-3 cells harboring PTEN and wild type PI3K assessed as inhibition of s6 substrate phosphorylation at […] residue at 0.001 to 10 uM preincubated for 2 hrs followed by insulin stimulation and measured immediately by Western blot analysis. Format: cell-based. To be noted: dose 0.001-10 µM.

The target in test [21] is RAC-alpha serine/threonine-protein kinase (Homo sapiens) (UniProt P31749). In words: Inhibition of AKT phosphorylation at Ser 473 site in serum deprived/insulin stimulated human OVCAR-3 cells harboring PTEN and wild type PI3K preincubated for 2 hrs followed by insulin stimulation and measured immediately by Western blot analysis. Format: cell-based. To be noted: dose 0.001-10 µM.

Sequence of DNA-dependent protein kinase catalytic subunit (P78527 whole entry): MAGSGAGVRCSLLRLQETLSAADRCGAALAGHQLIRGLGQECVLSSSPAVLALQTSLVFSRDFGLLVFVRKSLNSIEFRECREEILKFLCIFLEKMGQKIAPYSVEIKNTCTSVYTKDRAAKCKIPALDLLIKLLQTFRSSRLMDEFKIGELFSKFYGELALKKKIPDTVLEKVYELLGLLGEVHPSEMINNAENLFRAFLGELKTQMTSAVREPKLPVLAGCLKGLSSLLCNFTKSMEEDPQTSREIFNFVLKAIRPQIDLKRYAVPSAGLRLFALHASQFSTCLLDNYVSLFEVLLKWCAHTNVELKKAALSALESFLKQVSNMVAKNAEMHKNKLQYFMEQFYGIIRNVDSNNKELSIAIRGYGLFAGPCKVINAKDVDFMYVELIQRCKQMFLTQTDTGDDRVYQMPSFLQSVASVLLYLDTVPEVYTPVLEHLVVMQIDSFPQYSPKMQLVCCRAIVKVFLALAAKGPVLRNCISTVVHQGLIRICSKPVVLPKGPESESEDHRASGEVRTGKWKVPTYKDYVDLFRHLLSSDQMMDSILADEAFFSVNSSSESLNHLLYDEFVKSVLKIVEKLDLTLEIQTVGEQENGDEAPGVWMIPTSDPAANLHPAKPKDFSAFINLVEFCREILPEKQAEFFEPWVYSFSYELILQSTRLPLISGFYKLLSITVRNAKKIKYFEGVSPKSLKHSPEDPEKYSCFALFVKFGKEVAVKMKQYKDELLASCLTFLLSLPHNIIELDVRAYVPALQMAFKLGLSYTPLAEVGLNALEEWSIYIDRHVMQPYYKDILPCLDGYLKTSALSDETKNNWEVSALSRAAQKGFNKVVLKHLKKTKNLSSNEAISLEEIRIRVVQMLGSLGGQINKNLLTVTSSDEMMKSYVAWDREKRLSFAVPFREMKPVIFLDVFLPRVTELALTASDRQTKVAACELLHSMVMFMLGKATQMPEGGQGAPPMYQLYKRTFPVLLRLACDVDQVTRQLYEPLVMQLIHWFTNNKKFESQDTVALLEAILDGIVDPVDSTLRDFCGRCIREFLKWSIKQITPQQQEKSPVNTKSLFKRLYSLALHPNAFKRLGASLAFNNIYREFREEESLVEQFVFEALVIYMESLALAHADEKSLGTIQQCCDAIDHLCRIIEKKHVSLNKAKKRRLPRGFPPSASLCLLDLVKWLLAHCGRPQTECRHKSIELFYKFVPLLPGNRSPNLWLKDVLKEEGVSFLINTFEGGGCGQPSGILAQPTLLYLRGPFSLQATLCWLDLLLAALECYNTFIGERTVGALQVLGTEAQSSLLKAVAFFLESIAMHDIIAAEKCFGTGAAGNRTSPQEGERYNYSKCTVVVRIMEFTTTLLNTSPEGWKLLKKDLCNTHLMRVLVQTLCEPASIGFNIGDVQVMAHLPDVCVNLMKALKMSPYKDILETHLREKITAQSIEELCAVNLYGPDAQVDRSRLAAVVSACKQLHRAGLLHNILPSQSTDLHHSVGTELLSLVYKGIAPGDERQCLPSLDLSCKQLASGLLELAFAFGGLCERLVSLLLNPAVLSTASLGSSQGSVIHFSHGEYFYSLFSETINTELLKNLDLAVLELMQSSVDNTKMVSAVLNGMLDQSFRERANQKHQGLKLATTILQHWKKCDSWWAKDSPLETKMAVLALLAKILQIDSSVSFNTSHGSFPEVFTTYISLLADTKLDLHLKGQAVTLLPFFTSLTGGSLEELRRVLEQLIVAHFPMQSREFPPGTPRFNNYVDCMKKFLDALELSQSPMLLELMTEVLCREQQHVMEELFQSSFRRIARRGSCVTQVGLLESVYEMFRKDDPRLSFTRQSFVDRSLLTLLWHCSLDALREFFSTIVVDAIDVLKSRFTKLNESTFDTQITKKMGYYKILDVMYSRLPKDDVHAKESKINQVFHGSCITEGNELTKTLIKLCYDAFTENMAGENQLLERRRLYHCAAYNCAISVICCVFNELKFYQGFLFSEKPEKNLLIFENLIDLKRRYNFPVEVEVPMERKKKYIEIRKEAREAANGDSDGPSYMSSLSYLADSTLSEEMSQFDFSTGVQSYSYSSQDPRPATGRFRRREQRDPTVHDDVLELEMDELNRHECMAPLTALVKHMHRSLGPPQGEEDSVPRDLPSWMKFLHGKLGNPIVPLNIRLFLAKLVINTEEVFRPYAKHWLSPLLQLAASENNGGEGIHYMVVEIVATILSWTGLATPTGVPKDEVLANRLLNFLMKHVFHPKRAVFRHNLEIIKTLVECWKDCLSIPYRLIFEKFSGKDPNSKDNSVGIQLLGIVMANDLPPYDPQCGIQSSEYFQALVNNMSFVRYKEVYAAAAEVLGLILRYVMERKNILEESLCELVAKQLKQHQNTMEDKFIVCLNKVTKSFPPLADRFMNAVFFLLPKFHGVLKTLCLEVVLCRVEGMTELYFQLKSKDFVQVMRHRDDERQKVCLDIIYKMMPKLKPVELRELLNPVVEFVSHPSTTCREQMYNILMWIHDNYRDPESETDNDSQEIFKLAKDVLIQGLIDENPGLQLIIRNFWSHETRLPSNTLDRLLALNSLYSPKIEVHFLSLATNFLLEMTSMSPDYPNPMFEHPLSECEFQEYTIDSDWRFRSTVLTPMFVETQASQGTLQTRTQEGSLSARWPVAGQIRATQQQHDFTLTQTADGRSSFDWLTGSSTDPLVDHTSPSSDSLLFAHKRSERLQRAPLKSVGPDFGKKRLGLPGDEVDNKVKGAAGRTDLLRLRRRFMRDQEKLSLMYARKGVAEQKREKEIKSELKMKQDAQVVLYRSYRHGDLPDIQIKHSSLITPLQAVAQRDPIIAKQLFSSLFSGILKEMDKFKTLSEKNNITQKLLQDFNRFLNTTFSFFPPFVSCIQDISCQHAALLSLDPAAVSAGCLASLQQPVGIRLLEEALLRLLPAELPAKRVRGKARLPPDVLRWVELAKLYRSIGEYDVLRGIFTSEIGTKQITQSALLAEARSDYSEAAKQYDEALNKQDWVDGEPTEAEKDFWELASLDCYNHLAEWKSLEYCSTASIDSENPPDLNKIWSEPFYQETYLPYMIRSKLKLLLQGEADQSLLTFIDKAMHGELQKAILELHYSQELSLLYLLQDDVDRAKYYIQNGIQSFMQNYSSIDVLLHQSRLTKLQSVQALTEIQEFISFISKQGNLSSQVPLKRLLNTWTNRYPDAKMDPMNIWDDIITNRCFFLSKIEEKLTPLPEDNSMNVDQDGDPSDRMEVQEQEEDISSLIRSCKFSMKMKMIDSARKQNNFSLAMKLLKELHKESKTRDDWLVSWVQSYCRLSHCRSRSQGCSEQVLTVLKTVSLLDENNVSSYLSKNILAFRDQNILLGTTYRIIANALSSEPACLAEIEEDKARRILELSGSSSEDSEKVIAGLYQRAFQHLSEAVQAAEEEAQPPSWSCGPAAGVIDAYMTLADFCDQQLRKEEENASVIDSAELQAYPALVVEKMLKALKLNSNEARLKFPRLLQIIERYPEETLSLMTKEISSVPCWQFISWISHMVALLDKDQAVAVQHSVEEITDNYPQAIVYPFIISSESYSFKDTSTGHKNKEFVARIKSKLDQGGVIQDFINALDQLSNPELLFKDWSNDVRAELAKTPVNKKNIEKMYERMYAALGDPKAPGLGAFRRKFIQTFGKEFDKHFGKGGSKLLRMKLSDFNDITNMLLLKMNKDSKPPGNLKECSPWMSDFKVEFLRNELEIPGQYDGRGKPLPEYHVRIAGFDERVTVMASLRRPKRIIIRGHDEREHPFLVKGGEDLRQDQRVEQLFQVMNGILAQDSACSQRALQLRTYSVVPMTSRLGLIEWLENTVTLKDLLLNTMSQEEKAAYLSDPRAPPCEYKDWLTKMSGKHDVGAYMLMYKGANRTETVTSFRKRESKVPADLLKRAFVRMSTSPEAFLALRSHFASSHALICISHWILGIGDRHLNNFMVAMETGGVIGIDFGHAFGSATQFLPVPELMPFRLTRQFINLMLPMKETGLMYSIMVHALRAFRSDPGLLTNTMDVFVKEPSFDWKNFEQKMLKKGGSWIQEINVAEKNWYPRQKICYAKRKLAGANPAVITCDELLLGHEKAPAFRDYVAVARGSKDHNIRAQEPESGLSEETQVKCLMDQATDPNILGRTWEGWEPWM

As to `Nc1nccn2c1c(-c1cc3cccc(Cl)c3[nH]1)nc2[C@H]1CC[C@H](C(=O)O)CC1`, the IC50 in test [1] is 3.2 µM; in test [2] it was > 40 µM; in test [4], 9.3 µM; in test [7], 0.011 µM; in [9], 0.007 µM; in [11], > 40 µM. In addition, in test [17], the IC50 is > 40 µM. The Activity in test [3] stood at 50%; in test [13] it was 65%; in test [15] it was 12%. The inhibition entry in test [5], in [19] and in test [20] was “Active” in each case. Also, the inhibition result was “Dose-Dependent Effect” in test [6], > 90% in test [10], > 90% in test [16] and “Dose-Dependent Effect” in test [21]. In addition, the outcome in test [8], in test [12] and in [18] was inactive. For the same molecule, in [14], the outcome was Active.
